ChEMBL document CHEMBL3856275, “Discovery of Second Generation Reversible Covalent DPP1 Inhibitors Leading to an Oxazepane Amidoacetonitrile Based Clinical Candidate (AZD7986)” (J Med Chem, 2016)
≈ marks a conversion by molar mass, not a printed value.

Columns and labels:
physchem [1] = conditions: octanol/water, pH 7.4
Dipeptidyl peptidase 1 [2] = molecular target: T1, Dipeptidyl peptidase 1 (Homo sapiens, UniProt P53634); assay: Inhibition of DPP1 in human U937 cells using Gly-Phe-AFC as substrate preincubated for 60 mins followed by substrate addition by fluorescence assay; type: cell-based, U-937
T1 sequence (P53634 25-134 limits assumed): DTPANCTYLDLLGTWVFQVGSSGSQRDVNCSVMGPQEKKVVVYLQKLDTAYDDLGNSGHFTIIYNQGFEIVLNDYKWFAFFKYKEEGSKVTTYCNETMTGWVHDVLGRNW
T1 sequence (P53634 231-394 limits assumed): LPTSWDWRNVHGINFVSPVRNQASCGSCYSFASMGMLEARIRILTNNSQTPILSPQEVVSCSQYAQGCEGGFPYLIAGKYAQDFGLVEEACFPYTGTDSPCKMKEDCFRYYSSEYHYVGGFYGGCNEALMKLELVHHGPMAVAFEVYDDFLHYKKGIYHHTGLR
T1 sequence (P53634 395-463 limits assumed): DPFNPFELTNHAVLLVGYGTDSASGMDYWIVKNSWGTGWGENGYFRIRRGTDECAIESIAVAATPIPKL

[3] = Intrinsic clearance in human liver microsomes at 1 uM after 5 to 40 mins by LC-MS/MS method; type: ADME; conditions: read-out: CLH
Dipeptidyl peptidase 1 [4] = molecular target: T1, Dipeptidyl peptidase 1; assay: Inhibition of human recombinant DPP1 using Gly-Arg-AMC as substrate preincubated for 30 mins followed by substrate addition by fluorometric assay
Method in brief: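 Isolated human recombinant DPP1 was run in a fluorometric assay in piperazine-based buffer. Compound was pre-incubated with enzyme for 30 min at rt, then Gly-Arg-AMC dipeptide substrate was added. Data were curve-fitted to give pIC50, as the mean of at least two experiments.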

[5] = Apparent permeability across basolateral to apical side in human Caco2 cells at 10 uM after 1 hr by LC-MS method; conditions: Caco-2
[6] = Intrinsic clearance in rat hepatocytes assessed per 10^6 cells at 1 uM after 10 to 90 mins by LC-MS/MS method; type: ADME, cell-based, Hepatocyte
physchem [7] = conditions: buffer, pH 7.4
[8] = Apparent permeability across apical to basolateral side in human Caco2 cells at 10 uM after 1 hr by LC-MS method; conditions: Caco-2
[9] = Protein binding in human plasma at 10 uM after 6 hrs by LC-MS/MS method; type: ADME, cell-free; conditions: read-out: PPB (converted)
[10] = Protein binding in rat plasma at 10 uM after 6 hrs by LC-MS/MS method; type: ADME, cell-free; conditions: read-out: PPB (converted)
[11] = Propionaldehyde reactivity assessed as half life of the compound at pH 7.4 by LC-UV method; type: physicochemical
[12] = Efflux ratio of apparent permeability across basolateral to apical over apical to basolateral side in human Caco2 cells at 10 uM after 1 hr by LC-MS method; conditions: Caco-2
[13] = molecular target: Voltage-gated inwardly rectifying potassium channel KCNH2 (Homo sapiens, UniProt Q12809)
Sequence of Voltage-gated inwardly rectifying potassium channel KCNH2 (Q12809 whole entry): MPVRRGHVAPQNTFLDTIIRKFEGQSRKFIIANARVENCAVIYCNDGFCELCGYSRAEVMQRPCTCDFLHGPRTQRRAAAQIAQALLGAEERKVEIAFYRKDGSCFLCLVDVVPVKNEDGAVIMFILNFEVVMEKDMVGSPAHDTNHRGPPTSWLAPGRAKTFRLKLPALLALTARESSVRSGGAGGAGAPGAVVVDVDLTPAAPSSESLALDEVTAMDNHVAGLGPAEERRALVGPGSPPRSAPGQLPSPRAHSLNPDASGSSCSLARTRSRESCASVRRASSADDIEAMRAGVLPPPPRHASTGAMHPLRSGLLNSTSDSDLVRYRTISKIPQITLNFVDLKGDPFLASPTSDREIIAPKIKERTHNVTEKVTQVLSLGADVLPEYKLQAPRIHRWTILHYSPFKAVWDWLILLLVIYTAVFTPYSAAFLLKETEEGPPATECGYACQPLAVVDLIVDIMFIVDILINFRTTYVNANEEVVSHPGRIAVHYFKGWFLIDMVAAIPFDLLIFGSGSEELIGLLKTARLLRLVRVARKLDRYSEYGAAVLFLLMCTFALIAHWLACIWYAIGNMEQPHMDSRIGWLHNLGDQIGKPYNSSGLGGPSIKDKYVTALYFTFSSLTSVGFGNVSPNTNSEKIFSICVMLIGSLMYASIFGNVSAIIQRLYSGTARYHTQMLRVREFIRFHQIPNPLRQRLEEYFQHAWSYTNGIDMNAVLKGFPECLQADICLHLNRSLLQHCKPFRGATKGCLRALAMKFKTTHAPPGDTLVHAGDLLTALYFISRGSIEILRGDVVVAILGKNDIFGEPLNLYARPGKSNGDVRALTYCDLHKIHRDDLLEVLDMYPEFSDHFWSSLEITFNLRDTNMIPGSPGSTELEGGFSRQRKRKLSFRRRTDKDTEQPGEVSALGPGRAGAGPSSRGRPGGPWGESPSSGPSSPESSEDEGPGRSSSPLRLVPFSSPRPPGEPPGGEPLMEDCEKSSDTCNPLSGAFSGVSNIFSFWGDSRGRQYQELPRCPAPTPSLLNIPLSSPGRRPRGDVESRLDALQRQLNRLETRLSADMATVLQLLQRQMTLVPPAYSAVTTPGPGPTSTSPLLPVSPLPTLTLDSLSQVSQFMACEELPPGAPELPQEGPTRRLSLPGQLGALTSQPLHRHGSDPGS

Compound | logD at 10 µM (physchem [1]) | IC50 (Dipeptidyl peptidase 1 [2]) [nM] | IC50 (Dipeptidyl peptidase 1 [4]) [nM] | half-life [11] [min] | other results
CN1C(=O)COc2ccc(-c3ccc(C[C@@H](C#N)NC(=O)[C@@H]4CNCCCO4)cc3)cc21 | 1.1 | 12.6 |  |  | 
N#Cc1ccc(-c2ccc(C[C@@H](C#N)NC(=O)[C@@H]3CCCC[C@@H]3N)cc2)cc1 | 1.6 | 39.8 | 39.8 | > 3000 | microsomal CLint at 1 µM [3]: 9.3 µL/min/mg; Papp B→A at 1 h, 10 µM [5]: 36 ×10⁻⁶ cm/s; CLH [6]: < 3.5 µL/min/10^6 cells; solubility kinetic at 2 h (physchem [7]): 175 µM (≈ 65.2 µg/mL); Papp A→B at 1 h, 10 µM [8]: 11 ×10⁻⁶ cm/s; fraction unbound at 6 h, 10 µM [9]: 0.07; fraction unbound at 6 h, 10 µM [10]: 0.12
Cc1noc2ccc(-c3ccc(C[C@@H](C#N)NC(=O)[C@@H]4CNCCCO4)cc3)cc12 | 1.5 | 15.8 | 15.8 |  | 
N#Cc1ccc(-c2ccc(C[C@@H](C#N)NC(=O)[C@@H]3CCCCC[C@@H]3N)cc2)cc1 | 2 | 31.6 | 39.8 | > 3000 | efflux ratio at 1 h, 10 µM [12]: 2; microsomal CLint at 1 µM [3]: 13 µL/min/mg; Papp B→A at 1 h, 10 µM [5]: 23 ×10⁻⁶ cm/s; CLH [6]: < 3.5 µL/min/10^6 cells; IC50 [13]: 3.6 µM; solubility kinetic at 2 h (physchem [7]): 175 µM (≈ 67.6 µg/mL); Papp A→B at 1 h, 10 µM [8]: 11 ×10⁻⁶ cm/s; fraction unbound at 6 h, 10 µM [9]: 0.03; fraction unbound at 6 h, 10 µM [10]: 0.08
N#Cc1ccc(-c2ccc(C[C@@H](C#N)NC(=O)[C@@H]3CNCCO3)cc2)cc1 | 1.4 | 501 | 398 | > 3000 | 
N#C[C@H](Cc1ccc(-c2ccc(C(F)(F)F)cc2)cc1)NC(=O)[C@@H]1CNCCCO1 | 2.8 |  | 39.8 |  | 
N#C[C@H](Cc1ccc(-c2ccc3scnc3c2)cc1)NC(=O)[C@@H]1CNCCCO1 | 1.5 |  | 63.1 |  | 
Cn1c(=O)ccc2ccc(-c3ccc(C[C@@H](C#N)NC(=O)[C@@H]4CNCCCO4)cc3)cc21 | 1.1 | 12.6 | 12.6 |  | 
N#Cc1ccc(-c2ccc(C[C@@H](C#N)NC(=O)[C@H]3CCCC[C@@H]3N)cc2)cc1 |  | 398 | 501 | > 3000 | 
N#Cc1ccc(-c2ccc(C[C@@H](C#N)NC(=O)[C@H]3CCCC[C@H]3N)cc2)cc1 |  |  | > 10000 | > 3000 | 
N#C[C@H](Cc1ccc(-c2ncc(C(F)(F)F)cn2)cc1)NC(=O)[C@@H]1CNCCCO1 | 1.1 | 200 | 200 |  | 
N#Cc1ccc(-c2ccc(C[C@@H](C#N)NC(=O)[C@H]3CNCCO3)cc2)cc1 | 1.6 |  | > 10000 | > 3000 | 
N#Cc1cccc(-c2ccc(C[C@@H](C#N)NC(=O)C3CCCCC3N)cc2)c1 (stereo not given in full) |  |  | 1000 |  | 
N#Cc1ccc(-c2ccc(C[C@@H](C#N)NC(=O)[C@H]3CNCCCO3)cc2)cc1 | 1.2 |  | 6310 | > 3000 | 
